One block for each compound: values may come before it. The source made the active and inactive calls. No cut-off for these calls is given here.
Assays:
Rattus norvegicus [1] = assay: Behavioral activity in Wistar rat assessed as reduction of 8-OH-DPAT-induced lower lip retraction at 10 to 20 mg/kg, ip administered 45 mins before 8-OH-DPAT challenge
Mus musculus [2] = assay: Agonist activity at 5HT1A receptor in Swiss albino mouse assessed as decrease in rectal temperature at 10 mg/kg, ip after 60 mins; assay type: functional, organism-based; design: dose 10 mg/kg
In short: (§1)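 Male Albino Swiss mice (24–28 g), free food and water, room at 20 ± 1 °C; test agent suspended in 1% aqueous Tween 80, given ip at 10 ml/kg. Rectal temperature read with a thermometer at 30, 60, 90 and 120 min after dosing. Result expressed as Δt from basal temperature taken at the start; six to ten animals per group, each used once.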

[3] = target: 5-hydroxytryptamine receptor 2A (Rattus norvegicus, UniProt P14842); assay: Displacement of [3H]ketanserin from 5HT2A receptor in rat cerebral cortex after 20 mins by liquid scintillation counting; assay type: tissue-based
In short: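 Rat cerebral cortex homogenised in 50 mM Tris-HCl pH 7.7, spun at 32000 × g, preincubated 10 min at 37 °C, resuspended in 50 volumes. Incubated with 0.6 nM [3H]-ketanserin and test agent (10^-10 to 10^-4 M) at 37 °C for 20 min; mianserin as displacer. GF/B filtration, scintillation counting; Ki from ≥3 experiments, 10 concentrations in triplicate.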

Mus musculus [4] = assay: Sedative activity in Swiss albino mouse assessed as reduction on spontaneous locomotor activity at 20 mg/kg, ip administered 30 mins before test measured for 30 mins; assay type: ADME, organism-based; design: dose 20 mg/kg, route intraperitoneal; details: in vivo, 0.5 h
In short: (§2)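 Male Albino Swiss mice (24–28 g); agent ip in 1% Tween 80, 30 min before the test. Locomotor activity counted as number of crossings during 6-min and 30-min sessions. n = 8–10 mice per group; mean ± SEM versus vehicle.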

Mus musculus [5] = species on record: Mus musculus; details: Swiss albino, 20 mg/kg
Mus musculus [6] = assay: Sedative activity in Swiss albino mouse assessed as reduction on spontaneous locomotor activity at 30 mg/kg, ip administered 30 mins before test measured for 6 mins; assay type: ADME, organism-based; design: dose 30 mg/kg, route intraperitoneal; details: in vivo, 0.1 h
In short: as §2

Mus musculus [7] = species on record: Mus musculus; details: Swiss albino, 20 mg/kg; remark: listed apart in the source
Mus musculus [8] = assay: Antidepressant activity in Swiss albino mouse assessed as reduction of immobility time at 10 mg/kg, ip administered 30 mins before test by forced swimming test; assay type: functional; details: route intraperitoneal
In short: (§3)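 Male Albino Swiss mice (24–28 g); agent suspended in 1% aqueous Tween 80, ip 10 ml/kg, 30 min before the test. Total immobility time scored over the last 4 min of a 6-min swim session. n = 8–10 mice per group; mean ± SEM, compared with vehicle.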

Mus musculus [9] = species on record: Mus musculus; details: Swiss albino, 20 mg/kg; remark: listed apart in the source
Mus musculus [10] = assay: Antidepressant activity in Swiss albino mouse assessed as reduction of immobility time at 30 mg/kg, ip administered 30 mins before test by forced swimming test; assay type: functional; details: route intraperitoneal
In short: as §3

Mus musculus [11] = species on record: Mus musculus; details: Swiss albino, 20 mg/kg; remark: listed apart in the source
D(2) dopamine receptor = D(2) dopamine receptor (Rattus norvegicus, UniProt P61169); assay: Displacement of [3H]spiperone from dopamine D2 receptor in rat striatum membrane after 30 mins by liquid scintillation counting; assay type: cell membranes
In short: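 Rat striatum homogenised in 50 mM potassium phosphate pH 7.4 and spun twice at 20000 × g. Membranes (3 mg wet weight) incubated with 1 nM [3H]-spiperone and test agent in 0.5 ml for 30 min at 37 °C. Nonspecific binding with (+)butaclamol. GF/B filtration, two washes with ice-cold buffer, scintillation counting; Ki from ≥3 experiments, 10 concentrations in triplicate.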

Mus musculus [12] = species on record: Mus musculus; details: Swiss albino, 20 mg/kg; remark: listed apart in the source
Mus musculus [13] = species on record: Mus musculus; details: Swiss albino, 20 mg/kg; remark: listed apart in the source
Mus musculus [14] = assay: Anxiolytic activity in Swiss albino mouse assessed as number of punished crossings at 20 mg/kg, ip. administered 30 mins before test measured for 60s by four plate test; assay type: functional
In short: (§4)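 Male Albino Swiss mice. Box with four metal floor plates separated by 4 mm gaps; 120 V between adjacent plates for 0.5 s delivered on crossing. Mice explored 15 s before testing. Agent (ip, 1% Tween 80) given 30 min before the test. Punished crossings counted; n = 10 mice per group, mean ± SEM.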

Mus musculus [15] = assay: Sedative activity in Swiss albino mouse assessed as reduction on spontaneous locomotor activity at 20 mg/kg, ip administered 30 mins before test measured for 6 mins; assay type: ADME, organism-based; design: dose 20 mg/kg, route intraperitoneal; details: in vivo, 0.1 h
In short: as §2

Mus musculus [16] = assay: Agonist activity at 5HT1A receptor in Swiss albino mouse assessed as decrease in rectal temperature at 10 mg/kg, ip after 30 mins; assay type: functional, organism-based; design: dose 10 mg/kg
In short: as §1

[17] = target: T1, 5-hydroxytryptamine receptor 1A (Rattus norvegicus, UniProt P19327); assay: Displacement of [3H]8-OH-DPAT from 5HT1A receptor in rat cerebral cortex after 15 mins by liquid scintillation counting; assay type: tissue-based
T1 sequence (P19327 whole entry): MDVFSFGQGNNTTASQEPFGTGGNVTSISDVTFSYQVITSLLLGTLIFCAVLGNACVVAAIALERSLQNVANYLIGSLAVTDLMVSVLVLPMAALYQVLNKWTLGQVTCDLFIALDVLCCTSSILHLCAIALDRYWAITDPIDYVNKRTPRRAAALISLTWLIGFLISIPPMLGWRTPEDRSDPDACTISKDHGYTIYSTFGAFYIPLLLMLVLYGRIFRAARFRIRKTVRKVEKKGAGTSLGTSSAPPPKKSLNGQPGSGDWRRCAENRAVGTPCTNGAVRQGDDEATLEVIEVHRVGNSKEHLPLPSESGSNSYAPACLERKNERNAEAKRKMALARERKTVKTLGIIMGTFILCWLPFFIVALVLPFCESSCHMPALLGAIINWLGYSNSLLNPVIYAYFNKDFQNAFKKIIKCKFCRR

Mus musculus [18] = assay: Sedative activity in Swiss albino mouse assessed as reduction on spontaneous locomotor activity at 30 mg/kg, ip administered 30 mins before test measured for 30 mins; assay type: ADME, organism-based; design: dose 30 mg/kg, route intraperitoneal; details: in vivo, 0.5 h
In short: as §2

Mus musculus [19] = assay: Antidepressant activity in Swiss albino mouse assessed as reduction of immobility time at 20 mg/kg, ip administered 30 mins before test by forced swimming test; assay type: functional; details: route intraperitoneal
In short: as §3

Mus musculus [20] = assay: Anxiolytic activity in Swiss albino mouse assessed as number of punished crossings at 30 mg/kg, ip administered 30 mins before test measured for 60s by four plate test; assay type: functional; details: route intraperitoneal
In short: as §4

Mus musculus [21] = assay: Agonist activity at 5HT1A receptor in ip dosed Swiss albino mouse assessed as decrease in rectal temperature; assay type: functional, organism-based
In short: as §1

Mus musculus [22] = assay: Agonist activity at 5HT1A receptor in Swiss albino mouse assessed as decrease in rectal temperature at 10 mg/kg, ip after 90 mins; assay type: functional, organism-based; design: dose 10 mg/kg
In short: as §1

Mus musculus [23] = assay: Agonist activity at 5HT1A receptor in Swiss albino mouse assessed as decrease in rectal temperature at 10 mg/kg, ip after 60 mins in presence of WAY 100635 administered 15 mins before drug challenge; assay type: functional, organism-based; design: dose 10 mg/kg
In short: (§5)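 Male Albino Swiss mice (24–28 g). WAY 100635 (0.1 mg/kg, sc, in distilled water) given 15 min before test agent (ip, suspended in 1% Tween 80, 10 ml/kg). Rectal temperature recorded 30 and 60 min after test agent injection. Expressed as Δt versus basal temperature at the start of the experiment.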

Mus musculus [24] = assay: Agonist activity at 5HT1A receptor in Swiss albino mouse assessed as decrease in rectal temperature at 10 mg/kg, ip after 30 mins in presence of WAY 100635 administered 15 mins before drug challenge; assay type: functional, organism-based; design: dose 10 mg/kg
In short: as §5

Mus musculus [25] = assay: Agonist activity at 5HT1A receptor in Swiss albino mouse assessed as decrease in rectal temperature at 5 mg/kg, ip after 90 mins; assay type: functional, organism-based; design: dose 5 mg/kg
In short: as §1

Mus musculus [26] = assay: Agonist activity at 5HT1A receptor in Swiss albino mouse assessed as decrease in rectal temperature at 5 mg/kg, ip after 30 mins; assay type: functional, organism-based; design: dose 5 mg/kg
In short: as §1

Rattus norvegicus [27] = assay: Behavioral activity in Wistar rat assessed as induction of lower lip retraction at 10 to 20 mg/kg, ip; assay type: functional, organism-based
In short: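 Male Wistar rats (290–310 g); agent ip in 1% Tween 80 at 2 ml/kg. Rats housed singly in cages and scored 15, 30 and 45 min after dosing: 0 = lower incisors not visible, 0.5 = partly, 1 = fully visible. Maximum total score 3 per rat.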

Mus musculus [28] = assay: Agonist activity at 5HT1A receptor in Swiss albino mouse assessed as decrease in rectal temperature at 10 mg/kg, ip after 120 mins; assay type: functional, organism-based; design: dose 10 mg/kg
In short: as §1

Mus musculus [29] = assay: Agonist activity at 5HT1A receptor in Swiss albino mouse assessed as decrease in rectal temperature at 5 mg/kg, ip after 120 mins; assay type: functional, organism-based; design: dose 5 mg/kg
In short: as §1

Mus musculus [30] = assay: Agonist activity at 5HT1A receptor in Swiss albino mouse assessed as decrease in rectal temperature at 5 mg/kg, ip after 60 mins; assay type: functional, organism-based; design: dose 5 mg/kg
In short: as §1

Chain of D(2) dopamine receptor (P61169 whole entry): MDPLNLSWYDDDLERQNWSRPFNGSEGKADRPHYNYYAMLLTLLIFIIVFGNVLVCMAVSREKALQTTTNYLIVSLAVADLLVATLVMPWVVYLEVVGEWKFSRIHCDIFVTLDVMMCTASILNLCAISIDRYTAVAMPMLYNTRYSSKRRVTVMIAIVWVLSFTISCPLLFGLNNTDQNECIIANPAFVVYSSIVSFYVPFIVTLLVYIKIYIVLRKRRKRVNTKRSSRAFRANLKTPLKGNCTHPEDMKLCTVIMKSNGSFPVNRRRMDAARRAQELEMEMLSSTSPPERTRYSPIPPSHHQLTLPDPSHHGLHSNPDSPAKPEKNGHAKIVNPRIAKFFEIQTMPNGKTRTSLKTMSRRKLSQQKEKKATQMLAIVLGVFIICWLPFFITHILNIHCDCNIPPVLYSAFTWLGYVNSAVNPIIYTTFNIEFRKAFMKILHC
Chain of 5-hydroxytryptamine receptor 2A (P14842 whole entry): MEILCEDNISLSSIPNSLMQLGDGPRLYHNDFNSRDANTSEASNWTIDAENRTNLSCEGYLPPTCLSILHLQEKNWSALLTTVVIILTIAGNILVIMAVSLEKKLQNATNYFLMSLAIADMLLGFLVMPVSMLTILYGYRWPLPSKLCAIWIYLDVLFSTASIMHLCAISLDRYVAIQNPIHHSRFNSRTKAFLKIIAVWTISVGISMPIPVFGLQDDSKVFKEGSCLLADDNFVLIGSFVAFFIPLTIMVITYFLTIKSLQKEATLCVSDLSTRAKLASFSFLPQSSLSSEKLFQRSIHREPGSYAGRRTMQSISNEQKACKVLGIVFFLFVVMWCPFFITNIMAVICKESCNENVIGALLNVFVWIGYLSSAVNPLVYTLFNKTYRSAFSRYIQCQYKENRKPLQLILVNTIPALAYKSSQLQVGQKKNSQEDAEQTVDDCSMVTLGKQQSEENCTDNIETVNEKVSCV

Compound: COc1ccccc1N1CCN(CCN(C(=O)C2CCCCC2)c2ccccn2)CC1
Activity (Rattus norvegicus [1]): Active

Compound: Cn1c(=O)c2c(nc3nc(NCCCN4CCN(c5ccccc5)CC4)c(Br)cn32)n(C)c1=O
Ki [3]: 297 nM

Compound: Cn1c(=O)c2c(nc3n2CC(C(=O)NCCN2CCN(c4cccc(Cl)c4)CC2)N3)n(C)c1=O (stereo unspecified)
Ki [17]: > 1000 nM

More lines, main results first:

Ki [3]: > 1000 nM
Ki (D(2) dopamine receptor): 839 nM
Ki [17]: 25.4 nM
Activity (Mus musculus [21]): Dose-dependent effect
Compound: COc1ccccc1N1CCN(CCCn2ccn3c4c(=O)n(C)c(=O)n(C)c4nc23)CC1
deltaT (Mus musculus [2]): -0.6 °C
Activity (Mus musculus [4]): 925.8
deltaT (Mus musculus [5]): -0.5 °C
Activity (Mus musculus [6]): 198
deltaT (Mus musculus [7]): -1.3 °C
Activity (Mus musculus [8]): 134.2 s
deltaT (Mus musculus [9]): -1.8 °C
Activity (Mus musculus [10]): 101.3 s
deltaT (Mus musculus [11]): -0.9 °C
deltaT (Mus musculus [12]): -1 °C
deltaT (Mus musculus [13]): -1.1 °C
Activity (Mus musculus [14]): 2.5
Activity (Mus musculus [15]): 353.4
deltaT (Mus musculus [16]): -0.7 °C
Activity (Mus musculus [18]): 567.6
Activity (Mus musculus [19]): 104.8 s
Activity (Mus musculus [20]): 2.5
deltaT (Mus musculus [22]): -0.3 °C

Ki [3]: 91.5 nM
Ki (D(2) dopamine receptor): > 1000 nM
Ki [17]: > 1000 nM
Compound: Cn1c(=O)c2c(nc3n(CCCN4CCN(c5cccc(Cl)c5)CC4)ccn23)n(C)c1=O

Ki [3]: 403 nM
Ki (D(2) dopamine receptor): 767 nM
Ki [17]: 17.1 nM
Activity (Mus musculus [21]): Dose-dependent effect
Compound: Cc1cn2c3c(=O)n(C)c(=O)n(C)c3nc2n1CCCN1CCN(c2cccc(Cl)c2)CC1
deltaT (Mus musculus [2]): -0.7 °C
deltaT (Mus musculus [23]): -0.5 °C
deltaT (Mus musculus [24]): -0.9 °C
deltaT (Mus musculus [25]): -0.5 °C
deltaT (Mus musculus [26]): -0.5 °C
Activity (Rattus norvegicus [27]): inactive
deltaT (Mus musculus [28]): -0.1 °C
deltaT (Mus musculus [16]): -1 °C
deltaT (Mus musculus [29]): -0.1 °C
deltaT (Mus musculus [30]): -0.4 °C
deltaT (Mus musculus [22]): -0.8 °C

Ki [3]: 813 nM
Ki (D(2) dopamine receptor): > 1000 nM
Ki [17]: 96.5 nM
Compound: Cn1c(=O)c2c(nc3n(CCCN4CCN(c5ccccc5)CC4)c(-c4ccccc4)cn23)n(C)c1=O
